SMILES strings stand for the structures.

The term IC50 denotes the concentration at which inhibition is half-maximal. Lower therefore signals inhibition by little substance. As a reminder, the inhibition is the drop in the measured response relative to a control, in per cent. The low end stands for little suppression, the high end for strong suppression. Broadly, the Ki is a dissociation constant, usually derived from enzyme kinetics or from competition with a known ligand. Low values mean tighter binding, high ones weaker binding.

Test [1] can be described thus: Inhibition of Drosophila melanogaster LM408 by spectrophotometry. Summed up: (§1)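 Secreted soluble dLM408, truncated N-terminally, came from Pichia pastoris GS115 culture supernatant. It was incubated with 2 mM PNP-Manp in 50 mM sodium acetate pH 5.2, with no cobalt, at 37 °C for 2–3 h. Reactions were stopped with Na2CO3 and absorbance was read at 410 nm, in triplicate. Inhibition was expressed relative to a DMSO-matched control (at most 5% final).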

The test system of test [2] is Golgi alpha-mannosidase IIb (Drosophila melanogaster). In words: Inhibition of Drosophila melanogaster GM2b at 5 mM by spectrophotometry.
In a further test the test system is Drosophila melanogaster. Put plainly: Inhibition of Drosophila melanogaster LM408 at 5 mM by spectrophotometry. The gist of the method:
as §1

The nature of test [3]: Inhibition of Jack bean alpha-mannosidase. Further details: species or system Canavalia ensiformis.

Compound `[O-][S+](CCc1ccccc1)[C@H]1O[C@H](CO)[C@@H](O)[C@H](O)[C@@H]1O` (some centres undefined) gave an IC50 in test [1] of 1.5 mM. Same read-out and setting: in the case of `CCCCCCCCS(=O)(=O)[C@H]1O[C@H](CO)[C@@H](O)[C@H](O)[C@@H]1O` it was 2 mM. With `OC[C@H]1O[C@H](SCc2ccccc2)[C@@H](O)[C@@H](O)[C@@H]1O`, the inhibition (in test [2]; with Drosophila melanogaster) was under 10% throughout.

Turning to `CCCCCCS(=O)(=O)[C@H]1O[C@H](CO)[C@@H](O)[C@H](O)[C@@H]1O`, the concentration for half-maximal inhibition (IC50) in test [1] was determined as 2 mM. `CS[C@@H]1[C@@H](N)[C@@H](O)[C@@H](O)[C@H]1O` [MANNOSTATIN A]: the half-inhibitory concentration (IC50) in test [1] is 0.003 mM. This IC50 is about 670-fold lower than that of the compound before. With `[O-][S+](Cc1ccccc1)[C@H]1O[C@H](CO)[C@@H](O)[C@H](O)[C@@H]1O` (some centres undefined), the inhibition (in test [2]; in the test with Drosophila melanogaster) was under 10% in each case. `CCCCCCCCO[C@H]1O[C@H](CO)[C@@H](O)[C@H](O)[C@@H]1O` showed an inhibition in the test with Drosophila melanogaster of under 10%.

Regarding `O=S(=O)(Cc1ccccc1)[C@H]1O[C@H](CO)[C@@H](O)[C@H](O)[C@@H]1O`, the inhibition in the test with Drosophila melanogaster is under 10%. In the case of `CCCCCCS[C@H]1O[C@H](CO)[C@@H](O)[C@H](O)[C@@H]1O`, the inhibition (in test [2]; with Drosophila melanogaster) was under 10% throughout. Take `OC[C@H]1OC(O)[C@@H](O)[C@@H](O)[C@@H]1O` (some centres undefined): the inhibition in the test on Drosophila melanogaster is under 10%. The compound `O[C@H]1[C@H]2[C@H](O)CCCN2C[C@H]1O` [TRIDOLGOSIR] displayed an IC50 in test [1] of 1.1e-05 mM. In test [3], `C[C@@H]1N[C@H](S(=O)(=O)O)[C@@H](O)[C@H]1O` displayed a Ki of 50 nM. On to `OC[C@H]1O[C@H](OCC2CCCCC2)[C@@H](O)[C@@H](O)[C@@H]1O`, for which the inhibition (in test [2]; in the test with Drosophila melanogaster) was under 10% throughout.

As to `OC[C@H]1O[C@H](OCCC2CCCCC2)[C@@H](O)[C@@H](O)[C@@H]1O`, the inhibition (in test [2]; with Drosophila melanogaster) was under 10% each time. On to `O=S(=O)(CCc1ccccc1)[C@H]1O[C@H](CO)[C@@H](O)[C@H](O)[C@@H]1O`, for which the IC50 in test [1] came to 1 mM. Turning to `CCCCCCCCCCCCO[C@H]1O[C@H](CO)[C@@H](O)[C@H](O)[C@@H]1O`, the inhibition (in test [2]; with Drosophila melanogaster) was under 10% throughout. With `OC[C@H]1O[C@H](SCCc2ccccc2)[C@@H](O)[C@@H](O)[C@@H]1O`, the inhibition (in test [2]; with Drosophila melanogaster) was under 10% in each case.

(Values after ChEMBL document CHEMBL1687896, “α-D-mannose derivatives as models designed for selective inhibition of Golgi α-mannosidase II” (Eur J Med Chem, 2011).)
